# Assay results reported in ChEMBL document CHEMBL1150371, “Design and synthesis of benzenesulfonanilides active against methicillin-resistant Staphylococcus aureus and vancomycin-resistant Enterococcus” (Bioorg Med Chem, 2008).
# The source made the active and inactive calls. The calls are words filed in the database; no cut-off is given here.
# How the values were obtained:
# Staphylococcus aureus [1] = assay: Antimicrobial activity against methicillin-resistant Staphylococcus aureus at […] by disk diffusion method; assay type: functional
# Procedure, shortened: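 Overnight nutrient-broth culture (35 °C, 12–18 h) of MRSA OM584 spread on Mueller-Hinton agar; 8-mm paper discs given 10 µL of 20 mM compound in DMSO; plates incubated at 37 °C about 20 h; inhibition zones measured and scored: −, ± (0–1 mm), +1 (1–15 mm), +2 (15–20 mm), +3 (>20 mm).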
# Staphylococcus aureus [2] = assay: Antimicrobial activity against methicillin-resistant Staphylococcus aureus OM584 by microdilution method; assay type: functional
# Procedure, shortened: (§1)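 Broth microdilution MIC per Japan Society of Chemotherapy standard method. Cultures grown in sensitivity test broth at 37 °C to OD620 0.1, inoculum ≈10^5 CFU/mL. Twofold dilutions from DMSO stock, 500 to 0.2 µg/mL; 20 h, 37 °C, humid. MIC = lowest concentration clearly inhibiting growth by visual inspection; vancomycin standard; media, DMSO and water controls; at least duplicate.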
# Enterococcus faecium = assay: Antimicrobial activity against vancomycin-resistant Enterococcus faecium FN-1 by microdilution susceptibility test; assay type: functional; procedure, shortened: as §1
# Mus musculus = assay: Acute toxicity in mouse at 100 mg/kg, ip upto 14 days; assay type: organism-based; set-up: dose 100 mg/kg, route intraperitoneal; conditions: in vivo, 336 h
# Procedure, shortened: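 Male mice (15–30 g), water only for 12 h beforehand; compound in 0.5% CMC given ip at doses up to 100 mg kg-1, n = 5/group; toxic symptoms observed up to 14 days.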
Compound,Activity (Staphylococcus aureus [1]),MIC (Staphylococcus aureus [2]),MIC (Enterococcus faecium),further results
CS(=O)(=O)Nc1ccc(S(=O)(=O)Nc2ccccc2)cc1,inactive,–,–,–
O=S(=O)(Nc1cc(Cl)cc(Cl)c1)c1cc(C(F)(F)F)cc(C(F)(F)F)c1,–,0.5 µg/mL,1 µg/mL,Activity (Mus musculus): Non-toxic
COc1ccc(NS(=O)(=O)c2ccc(C(=O)O)cc2)cc1,inactive,–,–,–
O=S(=O)(Nc1ccc(Cl)cc1)c1cc(C(F)(F)F)cc(C(F)(F)F)c1,–,31.3 µg/mL,62.5 µg/mL,–
CS(=O)(=O)Nc1ccc(S(=O)(=O)Nc2cc(C(F)(F)F)cc(C(F)(F)F)c2)cc1,–,–,–,inhibition zone (IZ) (Staphylococcus aureus [1]): 0 mm
O=S(=O)(Nc1ccc(C(F)(F)F)cc1)c1cc(Cl)cc(Cl)c1,–,31.3 µg/mL,31.3 µg/mL,–
O=[N+]([O-])c1ccc(S(=O)(=O)Nc2ccccc2)cc1,inactive,–,–,–
COc1ccc(NS(=O)(=O)c2ccc(NS(C)(=O)=O)cc2)cc1,inactive,–,–,–
O=S(=O)(Nc1cc(F)cc(F)c1)c1cc(Cl)cc(Cl)c1,–,31.3 µg/mL,7.8 µg/mL,–
CS(=O)(=O)Nc1ccc(S(=O)(=O)Nc2ccc(C(F)(F)F)cc2)cc1,inactive,–,–,–
Cc1cccc(NS(=O)(=O)c2ccc(NS(C)(=O)=O)cc2)c1,inactive,–,–,–
O=S(=O)(Nc1cc(Cl)cc(Cl)c1)c1ccc(Cl)cc1,–,31.3 µg/mL,62.5 µg/mL,–
O=[N+]([O-])c1ccc(NS(=O)(=O)c2cc(C(F)(F)F)cc(C(F)(F)F)c2)cc1,–,7.8 µg/mL,7.8 µg/mL,–
O=S(=O)(Nc1cc(Cl)nc(Cl)c1)c1cc(Cl)cc(Cl)c1,–,15.6 µg/mL,7.8 µg/mL,–
O=S(=O)(Nc1cc(Cl)nc(Cl)c1)c1cc(C(F)(F)F)cc(C(F)(F)F)c1,–,15.6 µg/mL,7.8 µg/mL,–
O=S(=O)(Nc1cc(F)ccc1F)c1cc(C(F)(F)F)cc(C(F)(F)F)c1,–,15.6 µg/mL,62.5 µg/mL,–
O=S(=O)(Nc1cc(F)cc(F)c1)c1cc(C(F)(F)F)cc(C(F)(F)F)c1,–,2 µg/mL,7.8 µg/mL,Activity (Mus musculus): Non-toxic
Cc1ccccc1NS(=O)(=O)c1ccc(N)cc1,inactive,–,–,–
O=S(=O)(Nc1cc(C(F)(F)F)cc(C(F)(F)F)c1)c1ccc(C(F)(F)F)cc1,–,15.6 µg/mL,7.8 µg/mL,inhibition zone (IZ) (Staphylococcus aureus [1]): >20 mm
Cc1ccc(NS(=O)(=O)c2ccc([N+](=O)[O-])cc2)cc1,inactive,–,–,–

Compound,Activity (Staphylococcus aureus [1]),MIC (Staphylococcus aureus [2]),MIC (Enterococcus faecium),further results
Cc1cc(C)cc(NS(=O)(=O)c2ccc(N)cc2)c1,inactive,–,–,–
O=[N+]([O-])c1ccc(NS(=O)(=O)c2cc(Cl)cc(Cl)c2)cc1,–,7.8 µg/mL,15.6 µg/mL,–
COc1ccc(S(=O)(=O)Nc2cc(Cl)cc(Cl)c2)cc1,–,250 µg/mL,125 µg/mL,–
Nc1ccc(S(=O)(=O)Nc2ccc(I)cc2)cc1,inactive,–,–,–
O=S(=O)(Nc1cc(Cl)c(O)c(Cl)c1)c1cc(C(F)(F)F)cc(C(F)(F)F)c1,–,125 µg/mL,62.5 µg/mL,–
O=S(=O)(Nc1ccc(C(F)(F)F)cc1)c1cc(C(F)(F)F)cc(C(F)(F)F)c1,–,7.8 µg/mL,3.9 µg/mL,–
O=[N+]([O-])c1ccc(S(=O)(=O)Nc2ccc(C(F)(F)F)cc2)cc1,inactive,–,–,–
O=S(=O)(Nc1cc(C(F)(F)F)cc(C(F)(F)F)c1)c1ccc(F)cc1,–,15.6 µg/mL,62.5 µg/mL,–
O=S(=O)(Nc1ccc(F)c(F)c1)c1cc(C(F)(F)F)cc(C(F)(F)F)c1,–,3.9 µg/mL,7.8 µg/mL,–
Cl.Nc1ccc(S(=O)(=O)Nc2cc(C(F)(F)F)cc(C(F)(F)F)c2)cc1,–,–,–,inhibition zone (IZ) (Staphylococcus aureus [1]): 1 mm
Nc1ccc(NS(=O)(=O)c2cc(C(F)(F)F)cc(C(F)(F)F)c2)cc1,–,> 250 µg/mL,> 250 µg/mL,–
Cc1ccccc1NS(=O)(=O)c1ccc(NS(C)(=O)=O)cc1,inactive,–,–,–
Nc1ccc(S(=O)(=O)Nc2ccc(C(F)(F)F)cc2)cc1,inactive,–,–,–
O=S(=O)(Nc1cc(C(F)(F)F)cc(C(F)(F)F)c1)c1cccc(Cl)c1,–,31.3 µg/mL,15.6 µg/mL,–
Cc1cccc(NS(=O)(=O)c2ccc(N)cc2)c1,inactive,–,–,–
Nc1ccc(NS(=O)(=O)c2cc(Cl)cc(Cl)c2)cc1,–,> 250 µg/mL,> 250 µg/mL,–
O=C(O)c1ccc(S(=O)(=O)Nc2ccc(I)cc2)cc1,inactive,–,–,–
CN(c1cc(Cl)cc(Cl)c1)S(=O)(=O)c1cc(C(F)(F)F)cc(C(F)(F)F)c1,–,> 250 µg/mL,> 250 µg/mL,–
COc1ccc(NS(=O)(=O)c2cc(C(F)(F)F)cc(C(F)(F)F)c2)cc1,–,> 250 µg/mL,125 µg/mL,–
